The results in this text go back to ChEMBL document CHEMBL3997809, “Design and synthesis of a new series of 3,5-disubstituted isoxazoles active against Trypanosoma cruzi and Leishmania amazonensis” (Eur J Med Chem, 2017).

pIC50: −log10 of the molar value. Active and inactive are the calls of the source. The rule behind the calls is not given here. A value given as a limit tells only on which side of the number the result lay.

The test system of assay [1] is Trypanosoma cruzi. In words: Growth inhibition of Trypanosoma cruzi Tulahuen amastigote forms infected in human THP1 cells at 100 uM after 48 hrs relative to control. Format: functional. To be noted: THP-1, 48 h, read-out: GI. The procedure, abridged:
(§1)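 PMA-differentiated THP-1 macrophages (4.0 × 10^4 cells/well, 100 ng/ml, 72 h) infected with trypomastigotes at 2:1 parasite/cell overnight at 37 °C. Washed, then 24 h more for amastigote transformation. Compounds added in triplicate for 48 h at 37 °C, 5% CO2. Read-out: CPRG 100 µM with 0.1% NP-40 for 16 h, OD 570/630 nm. Negative control DMSO 1%.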

In assay [2] the test system is Trypanosoma cruzi. Put plainly: Trypanocidal activity against Trypanosoma cruzi Tulahuen amastigote forms infected in human THP1 cells after 48 hrs. To be noted: THP-1, 48 h. Format: functional, cell-based. The procedure, abridged:
as §1

Assay [3] concerns Trypanosoma cruzi. Put plainly: Trypanocidal activity against Trypanosoma cruzi Tulahuen trypomastigote forms at 3.9 to 250 uM after 72 hrs by MTT assay. It is filed as functional. In outline: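 Culture-derived Tulahuen trypomastigotes raised from infected L929 cells, 1.5 × 10^6 parasites/well. Compounds serially diluted from 250 to 3.9 µM, incubated 72 h at 37 °C, 5% CO2. Viability by MTT, OD 540 nm after dissolving formazan in DMSO. Negative control DMSO 1%.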

For assay [4], the system named is Leishmania amazonensis. Put plainly: Growth inhibition of Leishmania amazonensis MHOM/BR/77/LTB0016 amastigote forms expressing beta-galactosidase infected in human THP1 cells at 100 uM after 48 hrs relative to control. Format: functional. Particulars: MHOM/BR/77/LTB0016, THP-1, 48 h, read-out: GI. In outline: (§2)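 THP-1 cells seeded at 4.0 × 10^4 cells/well and differentiated with PMA 100 ng/ml for 72 h. Promastigotes (4-day culture) opsonized 1 h at 34 °C in RPMI-1640 with 10% heat-inactivated human B+ serum. Infection at 10:1 parasite/cell for 3 h at 34 °C, washed, then 24 h for amastigote transformation. Compound treatment in triplicate for 48 h at 34 °C. Read-out: CPRG 100 µM with 0.1% NP-40, 16 h, OD 570/630 nm. Negative control DMSO 1%.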

Assay [5] concerns Leishmania amazonensis. Put plainly: Antileishmanial activity against Leishmania amazonensis MHOM/BR/77/LTB0016 amastigote forms expressing beta-galactosidase infected in human THP1 cells after 48 hrs. It is filed as functional, cell-based. Particulars: MHOM/BR/77/LTB0016, THP-1, 48 h. The procedure, abridged:
as §2

As for `CC(=O)OC[C@H]1O[C@H](OCc2cc(-c3ccc4c(c3)OCO4)no2)[C@H](OC(C)=O)[C@@H](OC(C)=O)[C@@H]1OC(C)=O`, the inhibition of growth at 100 µM in the assay on Trypanosoma cruzi [1] was 3.15%; in the assay with Leishmania amazonensis [4], 2.05%. In addition, the pIC50 in the assay on Trypanosoma cruzi [2] and in the assay with Leishmania amazonensis [5] was less than 4.00 in each case. Further, the result with Trypanosoma cruzi [3] was inactive.
Consider `OC[C@H]1O[C@H](OCc2cc(-c3ccc4c(c3)OCO4)no2)[C@H](O)[C@@H](O)[C@@H]1O`, for which the inhibition of growth at 100 µM in the assay on Trypanosoma cruzi [1] was found to be 2.93%; in the assay on Leishmania amazonensis [4], 3.82%. In addition, the pIC50 with Trypanosoma cruzi [2] and with Leishmania amazonensis [5] was less than 4.00 throughout. Besides, the outcome with Trypanosoma cruzi [3] was inactive.
As to `OCc1ccc(-c2cc(-c3ccc(F)cc3)no2)cc1`, in the assay on Trypanosoma cruzi [1], the inhibition of growth at 100 µM worked out at 10.6%. For the same molecule, the pIC50 with Trypanosoma cruzi [2] was less than 4.00. In addition, in the assay with Trypanosoma cruzi [3], the result was inactive.
Turning to `c1ccc(-c2cc(-c3ccccc3)on2)cc1` [3,5-DIPHENYLISOXAZOLE], the inhibition of growth at 100 µM amounted to 29.4% with Trypanosoma cruzi [1] and 6.03% in the assay on Leishmania amazonensis [4]. The pIC50 with Trypanosoma cruzi [2] and in the assay with Leishmania amazonensis [5] was less than 4.00 throughout. Further, the outcome in the assay on Trypanosoma cruzi [3] was inactive.
In the case of `OCc1cc(-c2ccc(F)cc2)no1`, the inhibition of growth at 100 µM in the assay on Trypanosoma cruzi [1] was determined as 8.27%; with Leishmania amazonensis [4], 3.35%. The negative-log IC50 (pIC50) with Trypanosoma cruzi [2] and in the assay on Leishmania amazonensis [5] was less than 4.00 each time. For the same molecule, in the assay with Trypanosoma cruzi [3], the outcome was inactive.
On to `COc1ccc(-c2cc(CO)on2)cc1`, for which, in the assay on Trypanosoma cruzi [1], the inhibition of growth at 100 µM stood at 9.32%. For the same molecule, the negative-log IC50 (pIC50) in the assay on Trypanosoma cruzi [2] is less than 4.00. For the same molecule, the outcome in the assay with Trypanosoma cruzi [3] was inactive.
For `COc1ccc(-c2cc(CO)on2)cc1OC`, in the assay with Trypanosoma cruzi [1], the inhibition of growth at 100 µM is 0%. In addition, in the assay on Trypanosoma cruzi [3], the result was inactive.
Consider `COc1ccc(-c2cc(-c3ccc(CO)cc3)on2)cc1OC`, for which the inhibition of growth at 100 µM in the assay on Trypanosoma cruzi [1] amounted to 14.2%. The pIC50 in the assay on Trypanosoma cruzi [2] is less than 4.00. Besides, the result in the assay on Trypanosoma cruzi [3] was inactive.
With `COc1ccc(-c2cc(-c3ccc(CO)cc3)on2)cc1`, the inhibition of growth at 100 µM in the assay on Trypanosoma cruzi [1] turned out to be 5.77%. The pIC50 in the assay on Trypanosoma cruzi [2] is less than 4.00. Also, the result with Trypanosoma cruzi [3] was inactive.
Take `CC(=O)OC[C@H]1O[C@H](OCc2cc(-c3ccccc3)no2)[C@H](OC(C)=O)[C@@H](OC(C)=O)[C@@H]1OC(C)=O`: the inhibition of growth at 100 µM in the assay on Trypanosoma cruzi [1] came to 1.16%; in the assay on Leishmania amazonensis [4], 2.06%. The pIC50 with Trypanosoma cruzi [2] and with Leishmania amazonensis [5] was less than 4.00 each time. The outcome with Trypanosoma cruzi [3] was inactive.
Turning to `OC[C@H]1O[C@H](OCc2cc(-c3ccccc3)no2)[C@H](O)[C@@H](O)[C@@H]1O`, the inhibition of growth at 100 µM in the assay with Trypanosoma cruzi [1] was 7.3%; in the assay with Leishmania amazonensis [4], 4.57%. Also, the pIC50 in the assay on Trypanosoma cruzi [2] and with Leishmania amazonensis [5] was less than 4.00 throughout. The outcome in the assay on Trypanosoma cruzi [3] was inactive.
Consider `OCc1cc(-c2ccccc2)no1`, for which the inhibition of growth at 100 µM in the assay on Trypanosoma cruzi [1] amounted to 7.57%. In addition, the pIC50 in the assay on Trypanosoma cruzi [2] is less than 4.00. In addition, the result with Trypanosoma cruzi [3] was inactive.
With `OCc1ccc(-c2cc(-c3ccccc3)no2)cc1`, the inhibition of growth at 100 µM in the assay on Trypanosoma cruzi [1] amounted to 7.01%. In addition, the pIC50 with Trypanosoma cruzi [2] was less than 4.00. Moreover, the outcome in the assay with Trypanosoma cruzi [3] was inactive.
For `O=C(O)c1cc(-c2ccccc2)no1`, in the assay on Trypanosoma cruzi [1], the inhibition of growth at 100 µM amounted to 0%. For the same molecule, in the assay on Trypanosoma cruzi [3], the result was inactive.
Take `O=[N+]([O-])c1ccc(-c2cc(-c3ccc(CO)cc3)on2)cc1`: the inhibition of growth at 100 µM with Trypanosoma cruzi [1] stood at 15.9%. The molecule further showed a pIC50 with Trypanosoma cruzi [2] of less than 4.00. Further, the outcome in the assay with Trypanosoma cruzi [3] was inactive.
For `OCc1cc(-c2ccc3c(c2)OCO3)no1`, in that order: 1.95%, less than 4.00 and “inactive”.
With `CC(=O)Nc1ccc(-c2cc(-c3ccccc3)no2)cc1`, the inhibition of growth at 100 µM in the assay on Trypanosoma cruzi [1] is 0%. For the same molecule, the result with Trypanosoma cruzi [3] was inactive.
As to `CC(C)(C)OC(=O)Nc1ccc(-c2cc(-c3ccccc3)no2)cc1`, the inhibition of growth at 100 µM in the assay on Trypanosoma cruzi [1] stood at 0%. Moreover, the result in the assay on Trypanosoma cruzi [3] was inactive.
